Most compounds without a hit are left out; they make up all but 3.3% or so of the library.
SENP8 block-1: human SENP8 protease inhibitors, primary screen, biochemical, fluorescence, Nedd8 protein substrate, uHTS; Sentrin-specific protease 8 (Homo sapiens), Q96LD8; recombinant SENP8; AID 602440, 2012; 360,000 compounds, 0.64% hits; inhibition, % at 20 µM; in the data active = inhibition mostly above about 40%, no sharp cut-off; inactive = mostly below about 27%
Target sequence (Q96LD8 whole entry, looked up): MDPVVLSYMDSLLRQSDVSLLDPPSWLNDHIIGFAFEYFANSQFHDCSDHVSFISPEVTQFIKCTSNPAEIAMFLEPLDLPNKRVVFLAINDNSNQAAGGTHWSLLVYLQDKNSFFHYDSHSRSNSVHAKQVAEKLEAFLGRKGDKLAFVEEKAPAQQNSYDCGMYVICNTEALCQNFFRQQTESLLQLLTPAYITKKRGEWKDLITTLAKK
SENP7 inh: SENP7 protease inhibitors, primary screen, biochemical, luminescence, uHTS; recombinant SENP7, Z-RLRGG-aminoluciferin luminescence, 40 min; inhibition, % at 5 µM; 330,000 compounds, 1.5% hits; AID 434973, 2010;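 active = inhibition above about 50% at the single test dose, limit read from the data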
SENP8 block-2: SENP8 protease inhibitors, primary screen, biochemical, luminescence; inhibition, % at 10 µM; 330,000 compounds, 1.2% hits; Sentrin-specific protease 8 (Homo sapiens), Q96LD8; purified SENP8, Z-RLRGG-aminoluciferin cleavage; AID 2540, 2010; in the data active = inhibition above about 50%
SENP6 inh: SENP6 protease inhibitors, primary screen, biochemical, luminescence, uHTS; 330,000 compounds, 1.8% hits; inhibition, % at 10 µM; Recombinant SENP6 catalytic domain, aminoluciferin luminescence;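 active = inhibition above about 50% at the single tested dose, limit read from the data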
NRP1-CendR mod: modulators of CendR peptide binding to NRP-1, primary screen, biochemical, fluorescence polarization, uHTS. Neuropilin-1 (Homo sapiens), O14786. FAM-RPARPAR peptide binding to NRP-1. inhibition, % at 25 µM. 360,000 compounds, 0.85% hits. AID 602438, 2012;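 active = inhibition or corrected inhibition above about 18%, plus a signal ratio from 0.5 to 1.5, limit read from the data, passing the limit was not always enough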
SENP1 FRET inh: human SENP1 catalytic domain inhibitors, primary screen, biochemical, FRET, uHTS; Sentrin-specific protease 1 (Homo sapiens), Q9P0U3; recombinant SENP1 catalytic domain, CyPet-SUMO1-YPet FRET cleavage; inhibition, % at 10 µM; 360,000 compounds, 0.21% hits; AID 624204, 2012;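 active = inhibition at least 30% at 10 µM, raw YFP signal under a set limit, fluorescence ratio 0.5 to 1.5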
Target sequence (Q9P0U3 419-644 limits assumed): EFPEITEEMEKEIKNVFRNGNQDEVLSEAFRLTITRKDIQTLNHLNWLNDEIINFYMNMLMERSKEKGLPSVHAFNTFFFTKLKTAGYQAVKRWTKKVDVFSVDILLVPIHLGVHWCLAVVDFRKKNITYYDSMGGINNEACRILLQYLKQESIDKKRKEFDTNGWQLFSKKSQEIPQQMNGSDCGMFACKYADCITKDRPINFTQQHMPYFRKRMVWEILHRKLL
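Test system: hSENP1 catalytic domain, recombinant; Amount: 20 pM final SENP1 enzyme; Medium: Tris pH 8 buffer plus EDTA, NaCl, BME, BSA, NP40, catalase; Schedule: 50 min enzyme reaction, room temperature, light-protected; Technique: FRET fluorescence in CFP and YFP emission channels; Controls: no-enzyme wells low, DMSO-plus-enzyme wells high control.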
SENP8 confirm: SENP8 protease inhibitors, retest, confirmation, biochemical, luminescence, single concentration; shares compounds with SENP7 inh; Recombinant SENP8, Z-RLRGG-aminoluciferin luminescence, 60 min; inhibition, % at 12.5 µM; 6,200 compounds, 40% hits; AID 488912, 2010;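 active = mean inhibition across replicates above about 50%, limit read from the data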
SENP6 conf: SENP6 protease inhibitors, confirmation, biochemical, luminescence, single concentration; 6,200 compounds, 58% hits; inhibition, % at 12.5 µM; shares compounds with SENP7 inh; recombinant SENP6, Z-RLRGG-aminoluciferin luminescence
SENP7 confirm: SENP7 protease inhibitors, retest, confirmation, biochemical, luminescence, single concentration | AID 488917, 2010 | recombinant SENP7, Z-RLRGG-aminoluciferin luminescence, 40 min | 6,200 compounds, 69% hits | shares compounds with SENP7 inh | inhibition, % at 12.5 µM
Casp3 select: caspase-3 protease inhibitors, confirmation, selectivity assay for SENP inhibitor project, biochemical, single concentration; shares compounds with SENP7 inh; purified caspase-3, Z-DEVD-aminoluciferin luminescence, 60 min; inhibition, % at 12.5 µM; 6,200 compounds, 60% hits;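 active = mean inhibition above about 50%, limit read from the data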
Target sequence (P42574 28-227 limits assumed): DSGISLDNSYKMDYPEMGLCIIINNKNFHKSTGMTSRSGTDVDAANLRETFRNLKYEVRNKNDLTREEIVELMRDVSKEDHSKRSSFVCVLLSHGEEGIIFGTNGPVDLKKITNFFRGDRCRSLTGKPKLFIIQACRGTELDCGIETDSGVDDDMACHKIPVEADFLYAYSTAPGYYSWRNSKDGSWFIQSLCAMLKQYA
Luc interf: counter-screen for SENP inhibitors: luminescence interference. AID 488919. shares compounds with SENP7 inh. Pre-incubated SENP8/Z-RLRGG-aminoluciferin, luciferase luminescence interference. inhibition, % at 12.5 µM. 6,200 compounds, 39% hits;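 active = mean inhibition above about 50% when retested at one dose, limit read from the data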
Hits are given with their value; 0 = inactive; - = no result shown.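 Rule for the calls, unless noted: active = mean inhibition above about 50% in the one-dose retest (limit read from the data); inactive = the rest.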

SMILES	SENP8 block-1	SENP7 inh	SENP8 block-2	SENP6 inh	NRP1-CendR mod	SENP1 FRET inh	SENP8 confirm	SENP6 conf	SENP7 confirm	Casp3 select	Luc interf
COc1ccc(NC(=O)Nc2ccccc2C(N)=O)cc1	0	96	91	96	0	0	0	95	102	98	89
Nc1cccc(-c2cn3cc(C(F)(F)F)cc(Cl)c3n2)c1	0	85.7	70.5	81.5	0	0	83.5	83.9	97.2	85.8	86.1
Cc1nnsc1C(=O)N/N=C/c1ccccc1	0	0	0	0	0	0	-	-	-	-	-
CCOC(=O)c1ccc(N/C=C/C(=O)c2ccco2)cc1	0	0	83	85	0	0	69	71	85	88	0
Cc1csc(NC(=O)c2cc3c(s2)CCCCC3)n1	0	98	94	92	0	0	96	97	101	92	89
O=C(Nc1ccc(NC(=O)c2cccc([N+](=O)[O-])c2)cc1)c1cccc([N+](=O)[O-])c1	0	0	0	0	0	0	-	-	-	-	-
Nc1c(-c2ccc(Cl)cc2)cnn1-c1cc(C(F)(F)F)cc(C(F)(F)F)c1	0	0	0	0	0	0	-	-	-	-	-
Cc1ccc(C(=O)N/C(=C\c2ccc(-c3cccc([N+](=O)[O-])c3)o2)C(=O)NCCCN2CCOCC2)cc1	0	0	0	0	0	0	-	-	-	-	-
CCCCCCC#Cc1ccc2c(c1)COc1c3ccccc3nn1-2	0	0	0	0	0	0	-	-	-	-	-
CCCOc1ccc(C(=O)Nc2ccc3c(c2)OCO3)cc1	0	89.1	70.7	81.9	0	0	0	73.4	80.4	83.5	0
COc1ccc(C(C[N+](=O)[O-])c2c(C)[nH]n(-c3ccccc3)c2=O)cc1 (configuration not stated)	84	61	0	65	0	0	0	60	0	0	0
O=C(NCC(F)(F)F)c1cc2c(c(-c3cccc(-c4ccccc4F)c3)n1)[C@@H](CCO)N(C(=O)CC1CC1)C2	0	-	-	-	0	0	-	-	-	-	-
COc1ccc(/C=C/c2nc3ccccc3n2Cc2ccc(OC)c(OC)c2)cc1	0	0	0	0	0	0	-	-	-	-	-
CC1(C(=O)NS(=O)(=O)c2cccc(C#N)c2)CCN1C(=O)Cc1cc(F)ccc1F (configuration not stated)	0	-	-	-	0	0	-	-	-	-	-
Cc1ccc2oc(-c3ccco3)nc2c1	0	55	0	66	0	0	0	0	76	0	0
CCN(CC)CCCNC(=O)c1c(O)c2c([nH]c1=O)CCCC2	0	59	0	0	0	0	0	0	0	0	0
O=C(Nc1nc2ccccc2[nH]1)c1ccccc1F	0	98.9	97.2	96.3	0	0	0	98.8	102.4	97.8	97.2
O=C(/C=C/c1ccc(O)c(O)c1)c1ccccc1O	0	96.7	96.8	0	0	0	0	100.7	103.1	95.2	98.8
C[C@H](CO)N1C[C@H](C)[C@H](CN(C)S(=O)(=O)c2ccccc2)Oc2c(NS(C)(=O)=O)cccc2C1=O	0	0	0	0	0	0	-	-	-	-	-
O=C1/C(=C/Nc2cccc([N+](=O)[O-])c2)CCc2ccccc21	0	0	60.9	0	0	0	0	80.7	92.5	60.2	0
CCCNS(=O)(=O)c1ccc(NC(=O)c2ccccn2)cc1	0	57	0	69	0	0	0	0	79	76	58
O=C(Nc1ccccc1F)n1ncc2cc(Cl)ccc21	0	0	0	0	0	0	-	-	-	-	-
OC1(c2ccc(Cl)cc2)CCN(Cc2nc(-c3cnccn3)no2)CC1	0	0	0	0	0	0	-	-	-	-	-
COCCNC(=O)c1cc(-c2ccccc2)sc1N	0	-	-	-	0	0	-	-	-	-	-
Cc1ccc(Nc2nc(-c3cccs3)cs2)nc1	0	0	91.3	93.2	0	0	0	97.8	101.9	85.2	67.5
SMILES	SENP8 block-1	SENP7 inh	SENP8 block-2	SENP6 inh	NRP1-CendR mod	SENP1 FRET inh	SENP8 confirm	SENP6 conf	SENP7 confirm	Casp3 select	Luc interf
O=C(COC(=O)c1ccc([N+](=O)[O-])s1)Nc1ncc(C(F)(F)F)cc1Cl	0	0	0	71	0	0	0	84	0	0	0
Cc1ccc(-c2nc3cc(N)ccc3o2)cc1	0	90	75	88	0	0	0	86	97	82	58
N/C(=N\OC(=O)c1ccc(Br)cc1)c1ccccc1	0	99	94	93	0	0	81	96	102	97	53
CCn1c(Cc2ccccc2)nnc1SC(C)C(=O)NC1CC1 (configuration not stated)	0	0	91	0	0	0	0	0	0	0	0
COc1ccc(NC(=S)N(CCO)Cc2cc3c(C)cc(C)cc3[nH]c2=O)cc1	0	0	0	89	0	0	0	0	0	0	0
Cc1ccc2oc(-c3ccc(NC(=O)CC(C)C)cc3)nc2c1	0	0	0	0	0	0	-	-	-	-	-
Cc1oc2ccc(OCc3ccc(Cl)cc3)cc2c1C(=O)O	0	0	59	78	0	0	79	80	93	66	60
Cc1ccc(N2CC(C(=O)OCC(=O)NNC(=O)c3ccccc3)CC2=O)cc1 (configuration not stated)	0	0	0	0	0	0	-	-	-	-	-
CCOC1=C2[C@@H](CN(S(=O)(=O)c3ccc(C)cc3)[C@H]2c2ccccc2F)[C@H]2C(=O)N(C3CCCCC3)C(=O)[C@H]2C1	0	-	-	-	0	0	-	-	-	-	-
NC(CCc1ccccc1)c1csc(Nc2nccc(C(F)(F)F)n2)n1 (configuration not stated)	0	-	-	-	0	0	-	-	-	-	-
COc1ccc(-c2cc(C(=O)O)c(C)o2)cc1OC	0	82	73	87	0	0	85	84	97	90	85
Cc1ccc(/C=C2\SC(=S)N(CCCC(=O)Nc3cccnc3)C2=O)cc1	0	61	52	58	0	0	0	0	0	0	0
CCc1ccc(/C=C2/SC(=S)N(CCC(=O)Nc3cccc(C(=O)O)c3)C2=O)cc1	21	52	79	0	0	0	0	0	0	0	0

Screening results as filed in PubChem.
